From ChEMBL document CHEMBL1131432, “Side chain methyl substitution in the delta-opioid receptor antagonist TIPP has an important effect on the activity profile” (J Med Chem, 1998)

Assays:
[1] = species: Cavia porcellus; test: In vitro agonist activity in electrically stimulated guinea pig ileum.; format: functional
How it was run: (§1)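 Isolated guinea pig ileum or mouse vas deferens, electrically stimulated; the read-out is inhibition of contractions. A [Leu5]enkephalin log dose–response curve was run on each preparation and test IC50 values were normalised to it. Antagonist Ke was taken from the IC50 ratio with and without a fixed antagonist concentration; in MVD the δ-antagonism was measured against DPDPE.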

[2] = species: Mus musculus; test: Inhibition of electrically evoked contractions of MVD. In MVD assay, the opioid effect was primarily mediated by delta-receptor; format: functional; how it was run: as §1
[3] = target: Kappa-type opioid receptor (Cavia porcellus, UniProt P41144); test: Binding affinity towards Opioid receptor kappa 1 on guinea pig cerebellum membranes by [3H]U-69593 displacement.; format: tissue-based, Membrane
[4] = target: Mu-type opioid receptor (Rattus norvegicus, UniProt P33535); test: Binding affinity towards Opioid receptor mu 1 on rat forebrain membranes by [3H]sufentanil displacement.; set-up: species or system Membrane
[5] = species: Mus musculus; test: Inhibition of electrically evoked contractions of MVD. In MVD assay, the opioid effect are primarily mediated by delta-receptors.; format: functional
How it was run: (§2)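 Mouse vas deferens preparations, electrically stimulated, with inhibition of evoked contractions as the read-out. Each preparation got a [Leu5]enkephalin log dose-response curve as standard, and test IC50 values were normalized against it. Antagonism was tested against the agonist DPDPE. Ke came from the ratio of agonist IC50 with and without a fixed antagonist concentration.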

[6] = species: Mus musculus; test: (§3) Inhibition of electrically evoked contractions of MVD in MVD assay, the opioid effect was primarily mediated by delta-receptor; format: functional; how it was run: as §1
[7] = species: Mus musculus; test: as §3; format: functional; remark: listed apart in the source
[8] = species: Cavia porcellus; test: In vitro opioid activity tested in bioassay based on inhibition of electrically evoked contractions of the GPI.; format: functional; how it was run: as §1
[9] = species: Mus musculus; test: Inhibition of electrically evoked contractions of MVD. In MVD assay, the opioid effect is primarily mediated by delta-receptor; format: functional; how it was run: as §2
[10] = species: Mus musculus; test: as §3; format: functional, organism-based; how it was run: as §1

Sequence of Mu-type opioid receptor (P33535 whole entry): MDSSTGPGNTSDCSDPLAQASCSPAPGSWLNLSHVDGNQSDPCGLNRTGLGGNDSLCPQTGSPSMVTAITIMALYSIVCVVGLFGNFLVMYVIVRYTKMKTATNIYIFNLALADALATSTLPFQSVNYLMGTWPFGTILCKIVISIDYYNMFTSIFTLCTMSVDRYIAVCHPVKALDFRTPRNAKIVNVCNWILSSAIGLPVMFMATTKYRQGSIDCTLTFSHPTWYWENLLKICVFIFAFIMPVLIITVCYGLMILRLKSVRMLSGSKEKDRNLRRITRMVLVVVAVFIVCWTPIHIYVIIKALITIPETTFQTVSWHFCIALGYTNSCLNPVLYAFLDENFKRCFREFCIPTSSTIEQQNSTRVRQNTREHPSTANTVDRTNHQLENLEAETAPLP
Sequence of Kappa-type opioid receptor (P41144 whole entry): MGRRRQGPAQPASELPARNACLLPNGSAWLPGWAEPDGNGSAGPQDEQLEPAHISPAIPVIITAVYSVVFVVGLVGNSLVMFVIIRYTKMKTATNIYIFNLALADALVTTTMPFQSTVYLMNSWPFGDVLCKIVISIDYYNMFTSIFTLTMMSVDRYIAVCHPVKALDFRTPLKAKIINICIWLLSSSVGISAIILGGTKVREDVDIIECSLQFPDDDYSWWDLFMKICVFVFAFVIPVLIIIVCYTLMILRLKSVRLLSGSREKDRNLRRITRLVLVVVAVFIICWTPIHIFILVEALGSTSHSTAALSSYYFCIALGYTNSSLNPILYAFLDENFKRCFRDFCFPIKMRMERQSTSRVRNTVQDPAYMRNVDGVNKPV

`N[C@@H](Cc1ccc(O)cc1)C(=O)N1Cc2ccccc2C[C@H]1C(=O)N[C@@H](Cc1ccccc1)C(=O)N[C@@H](Cc1ccccc1)C(=O)O` was tested, and the IC50 [1] was over 10 µM, the Ke [2] was 4.8 nM and the Ki [3] was over 10 µM. The Ki [4] was over 10 µM.

`NC(=O)[C@H](Cc1ccccc1)NC(=O)[C@@H](Cc1ccccc1)NC(=O)[C@@H]1Cc2ccccc2CN1C(=O)[C@@H](N)Cc1ccc(O)cc1` showed an IC50 [1] of over 10 µM, a Ke [2] of 125 nM and a Ki [4] of 0.658 µM.

For `C[C@@H](c1ccc(O)cc1)[C@H](N)C(=O)N1Cc2ccccc2C[C@H]1C(=O)N[C@@H](Cc1ccccc1)C(=O)N[C@@H](Cc1ccccc1)C(N)=O`, the IC50 [1] was over 10 µM, the Ke [5] was 102 nM and the Ki [3] was over 10 µM. For the same compound, the Ki [4] was 0.352 µM.

Work on `C[C@H](c1ccc(O)cc1)[C@@H](N)C(=O)N1Cc2ccccc2C[C@H]1C(=O)N[C@@H](Cc1ccccc1)C(=O)N[C@@H](Cc1ccccc1)C(N)=O` yielded an IC50 [1] of over 10 µM, a Ke [6] of 1020 nM and a Ki [3] of 1.18 µM. It also gave a Ki [4] of 1.6 µM.

Compound `C[C@@H](c1ccccc1)[C@H](NC(=O)[C@H](Cc1ccccc1)NC(=O)[C@@H]1Cc2ccccc2CN1C(=O)[C@@H](N)Cc1ccc(O)cc1)C(N)=O` has an IC50 [1] of 0.636 µM, a Ke [2] of 5.36 nM and a Ki [3] of 1.28 µM. The Ki [4] was 0.047 µM.

For `C[C@@H](c1ccccc1)[C@H](NC(=O)[C@@H]1Cc2ccccc2CN1C(=O)[C@@H](N)Cc1ccc(O)cc1)C(=O)N[C@@H](Cc1ccccc1)C(N)=O`, the IC50 [1] was 5.52 µM, the Ke [2] was 18.2 nM and the Ki [3] was 3.4 µM. The Ki [4] was 0.973 µM.

Work on `C[C@H](c1ccccc1)[C@@H](NC(=O)[C@@H]1Cc2ccccc2CN1C(=O)[C@@H](N)Cc1ccc(O)cc1)C(=O)N[C@@H](Cc1ccccc1)C(=O)O` yielded an IC50 [1] of over 10 µM, a Ke [2] of 0.192 nM and a Ki [3] of over 10 µM. The Ki [4] was over 10 µM.

With `C[C@H](c1ccccc1)[C@H](NC(=O)[C@@H]1Cc2ccccc2CN1C(=O)[C@@H](N)Cc1ccc(O)cc1)C(=O)N[C@@H](Cc1ccccc1)C(N)=O` the IC50 [1] was 5.08 µM, the Ke [6] was 7.24 nM and the Ki [3] was 4.32 µM. For the same compound, the Ki [4] was 0.149 µM.

With `C[C@H](c1ccc(O)cc1)[C@H](N)C(=O)N1Cc2ccccc2C[C@H]1C(=O)N[C@@H](Cc1ccccc1)C(=O)N[C@@H](Cc1ccccc1)C(N)=O` the IC50 [1] was 1.21 µM, the IC25 [7] was 1.03 µM and the Ki [3] was over 10 µM. For the same compound, the Ki [4] was 0.284 µM.

`C[C@@H](c1ccccc1)[C@@H](NC(=O)[C@H](Cc1ccccc1)NC(=O)[C@@H]1Cc2ccccc2CN1C(=O)[C@@H](N)Cc1ccc(O)cc1)C(N)=O` gave an IC50 [1] of 4.51 µM, a Ke [6] of 27.7 nM and a Ki [3] of 2.84 µM. The Ki [4] was over 10 µM.

With `C[C@H](c1ccccc1)[C@@H](NC(=O)[C@H](Cc1ccccc1)NC(=O)[C@@H]1Cc2ccccc2CN1C(=O)[C@@H](N)Cc1ccc(O)cc1)C(N)=O` the IC35 [8] was 1.71 µM, the Ke [6] was 20.5 nM and the Ki [3] was 0.766 µM. The Ki [4] was 0.498 µM.

In the case of `NC(=O)[C@H](Cc1ccccc1)NC(=O)[C@H](Cc1ccccc1)NC(=O)[C@@H]1Cc2ccccc2CN1C(=O)[C@@H](N)Cc1ccc(O)cc1`, the Ke [9] is reported as 18 nM, the Ki [3] is reported as 0.838 µM and the Ki [4] is reported as 0.178 µM.

Work on `N[C@@H](Cc1ccc(O)cc1)C(=O)N1Cc2ccccc2C[C@H]1C(=O)NC(Cc1ccccc1)C(=O)N[C@@H](Cc1ccccc1)C(=O)O` (single isomer, unassigned) yielded a Ki [4] of 4 µM.

For `C[C@@H](c1ccccc1)C(NC(=O)[C@@H]1Cc2ccccc2CN1C(=O)[C@@H](N)Cc1ccc(O)cc1)C(=O)N[C@@H](Cc1ccccc1)C(N)=O` (single isomer, unassigned), the IC50 [1] was 0.127 µM, the Ki [3] was 1.19 µM and the Ki [4] was 0.084 µM.

For `C[C@H](c1ccccc1)C(NC(=O)[C@@H]1Cc2ccccc2CN1C(=O)[C@@H](N)Cc1ccc(O)cc1)C(=O)N[C@@H](Cc1ccccc1)C(N)=O` (single isomer, unassigned), the IC50 [1] was over 10 µM, the Ke [6] was 54.4 nM and the Ki [3] was 0.442 µM. The Ki [4] was over 10 µM.

Compound `C[C@@H](c1ccc(O)cc1)C(N)C(=O)N1Cc2ccccc2C[C@H]1C(=O)N[C@@H](Cc1ccccc1)C(=O)N[C@@H](Cc1ccccc1)C(N)=O` (single isomer, unassigned) has an IC50 [1] of over 10 µM, a Ke [6] of 317 nM and a Ki [3] of 2.51 µM. The Ki [4] was over 10 µM.

With `C[C@H](c1ccccc1)C(NC(=O)[C@H](Cc1ccccc1)NC(=O)[C@@H]1Cc2ccccc2CN1C(=O)[C@@H](N)Cc1ccc(O)cc1)C(N)=O` (single isomer, unassigned) the IC50 [1] was 2.74 µM, the Ke [6] was 5.37 nM and the Ki [3] was 0.253 µM. The Ki [4] was 2.02 µM.

With `C[C@H]1c2ccccc2CN(C(=O)C(N)Cc2ccc(O)cc2)[C@H]1C(=O)N[C@@H](Cc1ccccc1)C(=O)N[C@@H](Cc1ccccc1)C(=O)O` (single isomer, unassigned) the IC50 [1] was over 10 µM, the Ke [2] was 1.61 nM and the Ki [3] was over 10 µM. For the same compound, the Ki [4] was over 10 µM.

With `CC1c2ccccc2CN(C(=O)C(N)Cc2ccc(O)cc2)[C@@H]1C(=O)N[C@@H](Cc1ccccc1)C(=O)N[C@@H](Cc1ccccc1)C(=O)O` (single isomer, unassigned) the IC50 [1] was over 10 µM, the Ke [2] was 2.09 nM and the Ki [3] was over 10 µM. The Ki [4] was over 10 µM.

With `NC(=O)[C@H](Cc1ccccc1)NC(=O)[C@H](Cc1ccccc1)NC(=O)C1Cc2ccccc2CN1C(=O)[C@@H](N)Cc1ccc(O)cc1` (single isomer, unassigned) the IC50 [1] was 0.0371 µM, the IC50 [10] was 0.454 µM and the Ki [4] was 0.0073 µM.

In the case of `C[C@@H]1c2ccccc2CN(C(=O)[C@@H](N)Cc2ccc(O)cc2)C1C(=O)N[C@@H](Cc1ccccc1)C(=O)N[C@@H](Cc1ccccc1)C(=O)O` (single isomer, unassigned; 15), the IC50 [1] is reported as over 10 µM, the Ke [6] is reported as 1560 nM and the Ki [3] is reported as over 10 µM. The Ki [4] was over 10 µM.

For `C[C@@H]1c2ccccc2CN(C(=O)[C@@H](N)Cc2ccc(O)cc2)C1C(=O)N[C@@H](Cc1ccccc1)C(=O)N[C@@H](Cc1ccccc1)C(=O)O` (single isomer, unassigned; 16), the IC50 [1] was over 10 µM, the Ke [6] was 401 nM and the Ki [3] was over 10 µM. It also gave a Ki [4] of over 10 µM.
